# Assay: Toxicity liver stage against HepG2, at 10uM
# Assay type: cell-based
# Design: test concentration 10 uM, cell line HepG2-A16-CD81EGFP
# Settings: human, HepG2-A16-CD81EGFP cells; read-out: INHIBITION
# How it was run: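 Uninfected HepG2-A16-CD81EGFP cells, 3 × 10^3 per well, 1536-well, plated on prespotted compound at 10 μM final, parasite-free screening media added to match infected plates; puromycin 10 μM positive, DMSO 0.5% negative; run in parallel with 48 h PbLuc assay at 37 °C, 5% CO2; viability by CellTiter-Glo luminescence, normalized to controls.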
row,Compound,cytotoxicity at 10 µM
1,OCCN(Cc1cccnc1)c1cnc2ccccc2n1,1.06%
2,Cc1ccc(F)c(C(=O)NC2CCC(N3C(=O)CCC3=O)CC2)c1 (configuration not stated),-6%
3,N#Cc1ccc(S(=O)(=O)Nc2cnn(C3CCOCC3)c2)cc1,-11.3%
4,O=C(c1ccc[nH]1)N1CCO[C@H]2CC(COCc3ccccn3)C[C@@H]21 (some centres not stated),0.718%
5,O=C(NC1CCN(c2ccccc2OC(F)F)C1)c1c[nH]nn1 (configuration not stated),-2.54%
6,c1cnnc(N2CCCC2CNCc2cccs2)c1 (configuration not stated),-9.61%
7,CSCCCN1CCn2nc(CNC(=O)N(C)C)cc2C1,-2.66%
8,Cc1cnn(CC2CCCCN2CCC(=O)Nc2cc(C)on2)c1 (configuration not stated),-0.674%
9,COc1ccc(-n2nc(C(C)=O)c(C(C)=O)c2C)cc1Cl,-0.145%
10,CC1(C)[C@@H]2CC=C(CN3CCCn4nc(C(=O)NCCO)cc4C3)[C@H]1C2,-40.3%
11,CC(C)OCc1cccc(CNc2cnn(C)c(=O)c2Cl)c1,29.5%
12,CCOCCC(=O)NC1(c2cccc(Br)c2)CC1,7.53%
13,Cc1nsc(NC(=O)N2CCCCC2CCCO)n1 (configuration not stated),-46.3%
14,Cc1cc(C)c2c(NCCC34CCCN3CCC4)ncnc2n1,-2.43%
15,O=C(NCc1cncc2c1CCN(Cc1cccs1)C2)C1CC1,2.13%
16,CC(=O)N1CCCN(C2CCCCc3ccccc32)CC1 (configuration not stated),-48.6%
17,Cc1cc(NC(=O)CCN2CCn3c(C)nnc3C2)no1,6.69%
18,CCc1[nH]ncc1C(=O)N1CCCC(n2ccnc2C(C)C)C1 (configuration not stated),2.43%
19,O=S1(=O)c2cccnc2OC(COc2ccccc2)CN1CC1CC1 (configuration not stated),-3.24%
20,O=C(NC1CCN(C2CC2)CC1)NC1CCOc2ccc(Br)cc21 (configuration not stated),-3.43%
21,NC(=O)CN1CCCN(C(=O)Cc2ccc(F)c(Br)c2)CC1,0.361%
22,CN1CCOC(CNCc2cccc(OCc3ccccn3)c2)C1 (configuration not stated),-16.5%
23,O=C(NCc1ccccc1)N1CCC2(CC(=O)N(c3ccccc3)C2)C1 (configuration not stated),2.61%

row,Compound,cytotoxicity at 10 µM
1,O=c1c2ccc(Cl)cc2ncn1CCCN1CCCCC1CO (configuration not stated),-2.4%
2,CC(C)n1cnnc1CN(C)C(=O)CCn1cnc2ccccc2c1=O,6.4%
3,Cc1ccc(CN2CCO[C@H]3[C@H](OCc4cccnc4)CC[C@@H]32)o1,6.22%
4,Cc1nnc(CNC(=O)C2CSCCC(=O)N2)o1 (configuration not stated),-10.1%
5,Cc1ncc(S(=O)(=O)Nc2ccnn2C2CCCCC2)[nH]1,-6.82%
6,CSCCC(C)NC(=O)CCN1C(=O)CCc2cc(F)ccc21 (configuration not stated),6.79%
7,Cn1ncc2c1NC(=O)CSC2c1ccc2c(c1)OCO2 (configuration not stated),0.435%
8,Cc1ccc(F)cc1NS(=O)(=O)c1cc2c(c(C(=O)O)c1)OCCO2,-3.88%
9,Cc1nnc(CN2CCN(CC(O)c3cccc(F)c3)CC2)n1C (configuration not stated),-1.92%
10,OCC1CCN(C[C@@H]2CN(C3Cc4ccccc4C3)C[C@@H]2CO)CC1,-2.02%
11,COc1ccc(NCc2nc(=O)n(CCC(C)C)[nH]2)cc1,-2.9%
12,COc1cc(N2CC[C@@H]3OCCN(C)[C@H]3CC2)ncn1,-96.6%
13,c1nc(N2CCOC(Cn3cncn3)C2)c2sccc2n1 (configuration not stated),16.7%
14,Cn1nnc2c1C(COCC1CC1)CN(Cc1ccoc1)C2 (configuration not stated),2.49%
15,CC(=O)N1CCN(Cn2nc(-c3ccc(F)cc3)oc2=O)CC1,-3.89%
16,Cc1cccc2[nH]c(C3CCN(C(=O)c4ccnn4C)CC3)nc12,-21.6%
17,CC(O)CN1CCC(CNCc2ccc(C#N)cc2)CC1 (configuration not stated),8.83%
18,NC(=O)c1cnc(NC2CCN(c3ccccn3)CC2)c(Cl)c1,13.8%
19,COc1ncccc1C(=O)N1CCC(Nc2ccc(C)nn2)CC1,-18.1%
20,COc1cc2nc(NCCN3CCNC3=O)cc(C)c2cc1OC,-0.454%
21,CS(=O)(=O)Nc1ccc2c(c1)NC(=O)CC2c1cnn2cccnc12 (configuration not stated),-1.77%
22,COC(=O)N1CCC(NC(=O)CC(C)CCc2ccccc2)CC1 (configuration not stated),4.6%
23,CCn1cc(CN(C)C(=O)c2cccc(CCC(C)(C)O)c2)cn1,-0.0444%

row,Compound,cytotoxicity at 10 µM
1,Cc1oc(CN(C)C(=O)c2ccc(C(F)(F)F)cc2)cc1C(=O)O,9.08%
2,CC[C@@H]1N(CC2CCOCC2)CCC[C@]12CCC(=O)N2,18.1%
3,CC(=O)N1CC(=O)N(c2cnn(C)c2)CC12CCN(CC1CC1)C2 (configuration not stated),-2.58%
4,CC(O)CC(C)(C)CNS(=O)(=O)c1cccc(Cl)c1C#N (configuration not stated),-6.03%
5,CC(C)N(CC(N)=O)Cc1csc(Cc2ccccc2)n1,-2.32%
6,CN1CC(C(=O)NCc2cccnc2OCc2ccccc2)CC1=O (configuration not stated),4.44%
7,CC(C)N1CCOCC2(CCCN(C(=O)c3cn(C)cn3)C2)C1 (configuration not stated),1.88%
8,O=C(NCc1nc[nH]n1)c1cc(COc2ccccc2F)[nH]n1,-3.58%
9,COCCC(=O)N1CC[C@H]2O[C@@H](C)C[C@H]2C1,-72.4%
10,O=C(NCc1ccco1)N1CCC(n2ccc(C(F)(F)F)n2)CC1,12.2%
11,CN(Cc1nccn1C)CC1CCOc2ccccc2C1 (configuration not stated),-2.77%
12,Cc1cnn(C2CCCN(C(=O)CCCn3ccnc3C)C2)c1 (configuration not stated),-18.3%
13,CC(Cn1cccn1)NC(=O)Nc1ccccn1 (configuration not stated),1.32%
14,CCn1ccnc1CN1CCN(Cc2ccccn2)CC1C (configuration not stated),14.3%
15,CN(C)Cc1cnc2n1CCN(C(=O)Cc1ccc(F)cc1)CC2,-8.96%
16,CCOC(C)c1nc(CNc2cccc(Cl)c2OC)cs1 (configuration not stated),6.16%
17,NC(=O)NC(=O)CCN1C(=O)CC(Cc2ccc(F)cc2)C1=O (configuration not stated),-0.327%
18,COc1ccc(CN2CCC3(CC2)C(C(=O)O)CC(=O)N3C)cc1Cl (configuration not stated),-5.66%
19,O=C(c1[nH]nc(C2CC2)c1Cl)N1CCCC1,-3.78%
20,CCN(C)C(=O)c1cnc(-c2noc3cc(N4CCCCC4)ccc23)s1,48.6%
21,CC(C)CN(CC(C)C)Cn1ncc2cn(-c3ccccc3)nc2c1=O,1.42%
22,Cc1nn(C)cc1C(=O)N1C[C@@H]2CC[C@H]1CN(S(=O)(=O)N(C)C)C2,19.8%
23,Cc1cc2c(=O)n3c(nc2s1)CCN(Cc1cnn(C)c1C)CC3,3.06%

row,Compound,cytotoxicity at 10 µM
1,c1cncc(-c2noc(CN3CCCC3Cn3cccn3)n2)c1 (configuration not stated),-4.74%
2,O=C([C@H]1CC[C@@H]2[C@@H](CCN2C2CCCC2)O1)N1CCOCC1,11.5%
3,Clc1cc(CN2CCCCC2Cn2cncn2)c2ncccc2c1 (configuration not stated),-12.9%
4,CCOc1ncccc1Cn1cc(-c2ccc(CO)o2)nn1,-1.91%
5,CCOCCC(=O)Nc1cc(C(N)=O)ccc1N1CCCC(C)C1 (configuration not stated),-43%
6,O=c1c2c[nH]c(N3CCCCC3)nc-2cn1-c1ccc2c(c1)OCO2,15%
7,CN(Cc1cccc(F)c1)S(=O)(=O)N1CCOCC1,-1.97%
8,CCNC(=O)CCC(=O)N1CCC(Oc2cc(C)ccc2C)CC1,-4.59%
9,O=C1NC2(Cc3ccccc31)CN(CC1CCNC1)C2 (configuration not stated),9.76%
10,CC(Cc1ccco1)NC(=O)Nc1ccc(S(C)(=O)=O)nc1 (configuration not stated),3.95%
11,CC(C)(C)Oc1ccc(CN)c(C(F)(F)F)c1,9.5%
12,O=C(c1ccoc1)N1CCO[C@@H]2CNC[C@@H]21,-99.9%
13,Cc1c(NC(=O)c2cnc[nH]2)cccc1C(=O)NC(C)(C)C,-6.46%
14,Cn1cc(C(=O)N(Cc2ccco2)Cc2cccs2)ccc1=O,-0.0261%
15,CC(NC1CCCC1)c1ccccc1-n1cccn1 (configuration not stated),7.5%
16,COc1cccc([C@@]2(O)CC[C@@H]3CN(C(=O)c4cn(C)nc4C)C[C@@H]32)c1,3.51%
17,CNCC(=O)N1CCC(c2ccnc(Nc3ccc(C)cn3)n2)C1 (configuration not stated),-2.29%
18,O=C(c1ccsc1)N1C[C@@H]2CCN(c3cccnc3)C[C@@H]2C1,-69.3%
19,CCn1ccnc1CN(C)c1cc(C2CC2)ncn1,-47.9%
20,CN1CCN(C[C@@H]2CN(C(=O)CCc3cn[nH]c3)C[C@@H]2CO)CC1,-0.973%
21,O=C(c1cccc2c1OCO2)N1CCCC1Cn1cccn1 (configuration not stated),3.46%
22,O=C(NCCCO)c1cc(-c2cc[nH]n2)n2ccccc12,14.3%
23,CC(=O)c1nn(-c2ccccc2)c(C)c1C(C)=O,2.27%

row,Compound,cytotoxicity at 10 µM
1,c1ncc2c(n1)CN(CC1CCCCO1)CC2 (configuration not stated),2.93%
2,CCOc1ccc(Br)cc1C1CCCN1 (configuration not stated),5.01%
3,COc1cc(CN2CCCCCC2c2cccs2)cc(OC)c1OC (configuration not stated),33.3%
4,CCCn1nc(C)c(C(=O)N(C)[C@@H]2CC[C@@H](N3CCCC3)[C@@H]2O)c1C,2.28%
5,COc1ccc2nnc(CCCC(=O)NCc3ccccc3F)n2n1,-0.524%
6,CC(C)C(c1cccnc1)N(C)C(=O)Cc1c(F)cccc1F (configuration not stated),-0.595%
7,Cc1ccc(CSc2nc(N)cc(NCCS(=O)(=O)N(C)C)n2)cc1,0.479%
8,Cn1nc(Cn2ccnc2)c2c1CN(C(=O)c1ccoc1)C2,-58.9%
9,COc1ccccc1C(C)CC(=O)N1CCN(S(N)(=O)=O)CC1 (configuration not stated),-51.3%
10,CC(C)Oc1cccc(CN(C)C(=O)Cc2ccon2)c1,-2.09%
11,C=c1occc1=C1NC(c2cccc(CN3CCOCC3)c2)=NO1,-5.92%
12,c1ncc(CN2CC(Cc3nccc4cc[nH]c34)C2)cn1,-1.06%
13,Cc1noc(C)c1CCC(=O)NC(C)c1nnc2n1CCCCC2 (configuration not stated),-1.18%
14,O=C(C1CCOC1)N1Cc2ccccc2OC2(CCOCC2)C1 (configuration not stated),1.32%
15,CC(C)CN1CC[C@@H]2[C@H](CC1)N(S(C)(=O)=O)CCS2(=O)=O,2.05%
16,CCCn1ncc(CN2CCCCC2CCCOC)c1C (configuration not stated),-15.2%
17,Cc1cc2c(cc1NC(=O)NC(C)(C)C)OCO2,-1.47%
18,NC(=O)COc1ccc(CNCc2c(F)cccc2F)cc1,-5.03%
19,O=C1NCCN1C1CCN(Cc2coc(-c3ccccc3)n2)CC1,-1.54%
20,O=C1NC2(CCN(CCO)CC2)CC1c1ccccc1 (configuration not stated),-3.83%

# Reference: ChEMBL document CHEMBL4513216, “Probing the Open Global Health Chemical Diversity Library for Multistage-Active Starting Points for Next-Generation Antimalarials” (ACS Infect Dis, 2020)
